For series [1], the system named is Rattus norvegicus. The experiment in a line: Variation in mean arterial pressure produced by angiotensin II, 60 min after administration (dose 10 ug/kg/min) in rats; 94/6. The class given is functional, Artery. A digest of the protocol: (§1)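 Rats were anesthetized and ganglion-blocked. Antagonist was given by iv infusion in µg/kg per min. The pressor response to angiotensin II (30 ng/kg iv) was measured before infusion, during infusion, and 5, 10, 20, 40 and 60 min after it. Responses are given as % of the pre-infusion control, as mean ± SEM, with n = 4–6 rats.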

Series [2] concerns Rattus norvegicus. The experiment in a line: Variation in mean arterial pressure produced by angiotensin II, 5 min after administration (dose 10 ug/kg/min) in rats; 29/5. The class given is functional, Artery. A digest of the protocol: as §1
Series [3] deals with Rattus norvegicus. Description: Variation in mean arterial pressure produced by angiotensin II, 10 min after administration (dose 10 ug/kg/min) in rats; 50/5. The class given is functional, Artery. The gist of the method: as §1
The subject of series [4] is Rattus norvegicus. Description: Variation in mean arterial pressure produced by angiotensin II, 20 min after administration (dose 10 ug/kg/min) in rats; 78/5. The class given is functional, Artery. The gist of the method:
as §1

Series [5] relates to Rattus norvegicus. The experiment in a line: Variation in mean arterial pressure, produced by angiotensin II upon administration at 10 ug/kg/min in rats. The class given is functional, Artery. The gist of the method: as §1
Series [6] concerns Rattus norvegicus. Description: Variation in mean arterial pressure produced by angiotensin II, 40 min after administration (dose 10 ug/kg/min) in rats; 96/4. The format is functional, Artery. A digest of the protocol:
as §1

For series [7], the system named is Rattus norvegicus. The experiment in a line: Variation in mean arterial pressure produced by angiotensin II, 5 min after administration (dose 30 ug/kg/min) in rats; 35/1. The format is functional, Artery. A digest of the protocol: as §1
Series [8] relates to Rattus norvegicus. The experiment in a line: Variation in mean arterial pressure, produced by angiotensin II upon administration at 30 ug/kg/min in rats. The format is functional, Artery. A digest of the protocol:
as §1

Series [9] relates to Rattus norvegicus. The experiment in a line: Variation in mean arterial pressure produced by angiotensin II, 10 min after administration (dose 30 ug/kg/min) in rats; 63/3. The format is functional, Artery. A digest of the protocol:
as §1

In series [10] the test system is Rattus norvegicus. The experiment in a line: Variation in mean arterial pressure produced by angiotensin II, 60 min after administration (dose 30 ug/kg/min) in rats; 97/3. The format is functional, Artery. A digest of the protocol:
as §1

For series [11], the system named is Rattus norvegicus. The experiment in a line: Variation in mean arterial pressure produced by angiotensin II, 20 min after administration (dose 30 ug/kg/min) in rats; 87/4. The format is functional, Artery. The gist of the method:
as §1

Series [12] concerns Rattus norvegicus. The experiment in a line: Variation in mean arterial pressure produced by angiotensin II, 40 min after administration (dose 30 ug/kg/min) in rats; 96/4. The format is functional, Artery. The gist of the method: as §1
Series [13] relates to Rattus norvegicus. Description: Variation in mean arterial pressure produced by angiotensin II, 40 min after administration (dose: 60 ug/kg/min) in rats; 91/4. The class given is functional, Artery. The gist of the method:
as §1

The species entered for a further series is Oryctolagus cuniculus. The experiment in a line: Tested for antagonist activity in rabbit aortic rings, pA2 values were determined from Schild plots. Particulars: Aorta, read-out: pA2 (converted). The format is functional. The gist of the method:
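Isolated rabbit aortic rings were used and contraction was recorded. Agonist activity was tested up to 10⁻⁵ M. For antagonism, angiotensin II concentration-response curves were run with and without three antagonist concentrations. pD2 was taken from the curves and pA2 from Schild plots fitted by least squares.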

For series [14], the system named is Rattus norvegicus. Description: Variation in mean arterial pressure produced by angiotensin II, 60 min after administration (dose: 60 ug/kg/min) in rats; 91/5. The format is functional, Artery. A digest of the protocol: as §1
Series [15] relates to Rattus norvegicus. The experiment in a line: Variation in mean arterial pressure produced by angiotensin II, 5 min after administration (dose: 60 ug/kg/min) in rats; 50/5. The class given is functional, Artery. The gist of the method:
as §1

For series [16], the species on record is Rattus norvegicus. Description: Concentration at which compound antagonizes increase in arterial pressure produced by angiotensin II. Particulars: Artery.
The subject of series [17] is Rattus norvegicus. The experiment in a line: Variation in mean arterial pressure, produced by angiotensin II upon administration at 60 ug/kg/min in rats; 6/3. The class given is functional, Artery. The gist of the method:
as §1

Series [18] deals with Rattus norvegicus. The experiment in a line: Variation in mean arterial pressure produced by angiotensin II, 20 min after administration (dose: 60 ug/kg/min) in rats; 78/5. The format is functional, Artery. A digest of the protocol:
as §1

For series [19], the system named is Rattus norvegicus. The experiment in a line: Variation in mean arterial pressure produced by angiotensin II, 10 min after administration (dose: 60 ug/kg/min) in rats; 61/5. The format is functional, Artery. A digest of the protocol: as §1
The nature of series [20]: Rate constant was determined for the compound. The class given is ADME.
Another series is filed under the species Canis familiaris. Description: Antagonistic effect on aldosterone secretion by zona glomerulosa cells from canine adrenal glands. The format is functional. The conditions noted are these: Canis lupus familiaris; Adrenal gland.

Peptide text beside a SMILES is read from it.

With `CNCC(=O)N[C@@H](CCCNC(=N)N)C(=O)N[C@H](C(=O)N[C@@H](Cc1ccc(O)cc1)C(=O)N[C@H](C(=O)N[C@@H](Cc1cnc[nH]1)C(=O)N1CCC[C@H]1C(=O)N[C@@H](C)C(=O)O)C(C)C)C(C)C` [SARALASIN], the Control in the series on Rattus norvegicus [1] is on record as 94%; in the series with Rattus norvegicus [2], 29%; with Rattus norvegicus [3] it was 50%; in the series with Rattus norvegicus [4], 78%; in the series with Rattus norvegicus [5], 0%; in the series with Rattus norvegicus [6], 96%.
On to `CC[C@H](C)[C@H](NC(=O)[C@H](Cc1ccc(OC)cc1)NC(=O)[C@@H](NC(=O)[C@H](CCCN=C(N)N)NC(=O)CNC)C(C)C)C(=O)N[C@@H](Cc1c[nH]cn1)C(=O)N1CCC[C@H]1C(=O)N[C@@H](Cc1ccccc1)C(=O)O`, for which the Control is given as 35% in the series with Rattus norvegicus [7]; 0% with Rattus norvegicus [8]; 63% in the series on Rattus norvegicus [9]; 97% with Rattus norvegicus [10]; 87% in the series on Rattus norvegicus [11]; 96% with Rattus norvegicus [12].
In the case of `CC[C@H](C)[C@H](NC(=O)[C@H](Cc1ccc(O)cc1)NC(=O)[C@@H](NC(=O)[C@H](CCCN=C(N)N)NC(=O)CNC)C(C)C)C(=O)N[C@@H](Cc1c[nH]cn1)C(=O)N1CCC[C@H]1C(N)=O`, the Control in the series with Rattus norvegicus [13] amounted to 91%; with Rattus norvegicus [14], 91%; in the series on Rattus norvegicus [15], 50%; in the series with Rattus norvegicus [17], 6%; in the series with Rattus norvegicus [18], 78%; in the series with Rattus norvegicus [19], 61%. Also, the Kb in the series listed under Oryctolagus cuniculus is 23.4 nM. In the series listed under Rattus norvegicus [16], this molecule came in with a Concentration (ug min-1 kg-1) of 60.
Consider `CC[C@H](C)[C@H](NC(=O)[C@H](Cc1ccc(O)cc1)NC(=O)[C@@H](NC(=O)[C@H](CCCNC(=N)N)NC(=O)[C@@H](N)CC(=O)O)C(C)C)C(=O)N[C@@H](Cc1cnc[nH]1)C(=O)N1CCC[C@H]1C(=O)N[C@@H](Cc1ccccc1)C(=O)O` [ANGIOTENSIN II], for which the pD2 in [20] is on record as 8.98.
In the case of `CC(C)[C@H](NC(=O)[C@H](CCCN=C(N)N)NC(=O)[C@@H](N)CC(=O)O)C(=O)N[C@@H](Cc1ccc(O)cc1)C(=O)N[C@H](C(=O)N[C@@H](Cc1c[nH]cn1)C(=O)N1CCC[C@H]1C(=O)O)C(C)C` (H-DRVYVHP-OH), in the series filed under Canis familiaris, the Concentration is 1 mM.

Source of the values: ChEMBL document CHEMBL1124614, “A carboxy-terminus truncated analogue of angiotensin II, [Sar1]angiotensin II-(1-7)-amide, provides an entry to a new class of angiotensin II antagonists” (J Med Chem, 1989).
